Measurements reported in ChEMBL document CHEMBL5096237, “Orally Bioavailable Prodrugs of ψ-GSH: A Potential Treatment for Alzheimer's Disease” (J Med Chem, 2022).
Each block holds one compound with its values, some of them ahead of it. Activity calls are given as the source filed them. No cut-off for these calls is given here.

Tests used:
[1] = Stability in CD-1 mouse assessed as half life at gastric phase of gastrointestinal tract at 1 uM measured upto 240 mins by LC-MS/MS analysis; assay type: ADME; settings: for t1/2: mouse, 4 h, 1 µM
Summary of the method: (§1)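 Compound at 1 μM final was incubated at 37 °C in plasma, brain homogenate, liver homogenate, simulated gastric fluid or simulated intestinal fluid. Aliquots taken at 0, 5, 15, 30, 60, 120 and 240 min were quenched with 3 volumes of acetonitrile containing 1% formic acid and centrifuged. Supernatants were analyzed by HPLC-UV (254 nm, after Fmoc-Cl derivatization) and/or LC-MS/MS to derive t1/2.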

[2] = Stability in CD-1 mouse assessed as half life at intestinal phase of gastrointestinal tract at 1 uM measured upto 240 mins by LC-MS/MS analysis; assay type: ADME; settings: for t1/2: mouse, 4 h, 1 µM; summary of the method: as §1
[3] = Stability in CD-1 mouse plasma assessed as half life at 1 uM measured upto 240 mins by LC-MS/MS analysis; assay type: ADME, cell-free; settings: for t1/2: mouse, 4 h, 1 µM; for half-life at 1 µM: CD-1, mouse; summary of the method: as §1
[4] = Stability in CD-1 mouse brain homogenate assessed as half life at 1 uM measured upto 240 mins by LC-MS/MS analysis; assay type: ADME, tissue-based
Summary of the method: (§2)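 Compound at 1 μM final was incubated at 37 °C in plasma, brain homogenate, liver homogenate, simulated gastric fluid or simulated intestinal fluid. Supernatants were analyzed by HPLC-UV (254 nm, after Fmoc-Cl derivatization) and/or LC-MS/MS to derive t1/2.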

Mus musculus [5] = test: Anti-alzheimer activity against APP/PS1 mouse model assessed as reduction in insoluble Abeta1-42 at 500 mg/kg, po […] by ELISA assay relative to control; assay type: functional; set-up: scale not given: the % may be the effect or the level left
Summary of the method: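 APP/PS1 mice, 3–4 months old, were gavaged with ψ-GSH 500 mg/kg or saline three times weekly for 12 weeks. Insoluble brain Aβ1–42 was quantified by sandwich ELISA and expressed as % of saline-treated APP/PS1 mice.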

[6] = AUC in CD-1 mouse measured in per mg of brain tissue at 500 mg/kg, ip; assay type: ADME, organism-based; set-up: dose 500 mg/kg, route ip; settings: in vivo
Summary of the method: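 Male CD-1 mice, eight weeks old, N = 4 per time point. They received oral prodrug at 250 mg/kg, or ψ-GSH at 500 mg/kg i.p. for comparison. Blood and brain were taken at 2, 4 and 6 h. Brain was homogenized 1:5 (w/v) in DPBS. Plasma and homogenate were treated with 100 mM N-ethylmaleimide for 10 min at ambient temperature, deproteinized with 3% sulfosalicylic acid, then quantified by positive-ESI LC-MS/MS MRM, with ψ-GSH read as its NEM adduct.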

Mus musculus [7] = test: Anti-alzheimer activity against APP/PS1 mouse model assessed as time spent in the target quadrant at 500 mg/kg, po measured after 4 days by Morris water maze test (reference value: 16.39+/-3.39%); assay type: functional; settings: time 4 day
[8] = Stability in CD-1 mouse liver homogenate assessed as half life at 1 uM measured upto 240 mins by LC-MS/MS analysis; assay type: ADME, tissue-based; summary of the method: as §2
Mus musculus [9] = test: Anti-alzheimer activity against APP/PS1 mouse model assessed as increase in spatial memory development at 500 mg/kg, po measured after 4 days by Morris water maze test; assay type: functional, organism-based; settings: time 4.0 day
Mus musculus [10] = species on record: Mus musculus; test: Anti-alzheimer activity against A-beta injected mouse assessed as reduction in microglial activation in dentate gyrase region by GFAP staining based analysis; assay type: functional, organism-based; settings: in the assay text read “Iba1 staining” for “GFAP staining”
Summary of the method: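 C57BL/6 mice were dosed with compound at 250 mg/kg once daily for 12 days; Aβ1–42 oligomers were given i.c.v. on day 4. Half-brains were fixed in 4% PFA for 24 h and sucrose-cryoprotected. 40 μm coronal sections, every 12th (4–6 sections), were immunostained for GFAP (astrocytes) or Iba1 (microglia) by ABC/DAB after antigen retrieval. Stained area fraction in dorsal hippocampus or dentate gyrus was measured stereologically at ×40.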

[11] = Reversal of resistant against ip dosed Abeta1-42 induced cognitive impairment in mouse assessed as reduction in repetitive arm entries (reference value: 3.22+/-0.27); settings: in vivo
Mus musculus [12] = test: Anti-alzheimer activity against oral dosed mouse brain assessed as restoration of reduced GSH level by […]; assay type: functional, organism-based
Summary of the method: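 Brains from the i.c.v. Aβ1–42 mice were homogenized and deproteinized with metaphosphoric acid. After neutralization, samples were diluted in 50 mM MES (pH 6.0, 1 mM EDTA). GSH was measured by enzymatic recycling with DTNB, reading TNB absorbance at 412 nm.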

Mus musculus [13] = test: Anti-alzheimer activity against APP/PS1 mouse model assessed as escape latency at 500 mg/kg, po measured after 4 days by Morris water maze test (reference value: 6.64+/-1.58 sec); assay type: functional; settings: time 4 day
[14] = Reversal of resistant against po dosed Abeta1-42 induced cognitive impairment in mouse assessed as reduction in repetitive arm entries (reference value: 3.22+/-0.27); assay type: organism-based; settings: in vivo
[15] = Stability in CD-1 mouse plasma at 250 mg/kg, po at 1 uM measured after 6 hrs by LC-MS/MS analysis; assay type: ADME, organism-based; settings: in vivo
Mus musculus [16] = test: Anti-alzheimer activity against oral dosed mouse brain assessed as reduction in AGE level by immunohistochemical analysis; assay type: functional, organism-based

SMILES: CC(=O)SC[C@H](NC(=O)NC[C@H](N)C(=O)O)C(=O)NCC(=O)O
- t1/2 [1]: 28.88 h
- t1/2 [2]: 5.02 h
- t1/2 [3]: 5.8 h

SMILES: N[C@@H](CNC(=O)N1C(=O)SC[C@H]1C(=O)NCC(=O)O)C(=O)O
- t1/2 [3]: 25.57 h

SMILES: CCOC(=O)SC[C@H](NC(=O)NC[C@H](N)C(=O)O)C(=O)NCC(=O)O
- t1/2 [1]: 27.7 h
- t1/2 [2]: 38.5 h
- t1/2 [3]: 47.14 h

SMILES: CCOC(=O)SC[C@H](NC(=O)NC[C@H](N)C(=O)OC1CCCC1)C(=O)NCC(=O)OC1CCCC1
- t1/2 [3]: 61.32 h

Continued, in another order:

- half-life at 1 µM [4]: 1.51 h
- AUC [6]: 8.06 nmol·h
- half-life at 1 µM ([1]; CD-1, mouse, gastric phase of gastrointestinal tract): 28.8 h
- half-life at 1 µM ([2]; CD-1, mouse, intestinal phase of gastrointestinal tract): 1.28 h
- half-life at 1 µM [8]: 0.02 h
- Activity (Mus musculus [10]): Active
- repetitive arm entries [11]: 0.5
- half-life at 1 µM [3]: 0.23 h
SMILES: N[C@@H](CNC(=O)N[C@@H](CS)C(=O)NCC(=O)O)C(=O)O
- Activity (Mus musculus [5]): 90.8%
- Activity (Mus musculus [7]): 21.76%
- Activity (Mus musculus [9]): Active
- Activity (Mus musculus [12]): Active
- Time (Mus musculus [13]): 6.9 s

- t1/2 [1]: 4.87 h
- t1/2 [2]: 5.24 h
- repetitive arm entries [14]: 1.8
- Stability [15]: Stable
- t1/2 [3]: 72.2 h
SMILES: Cl.N[C@@H](CNC(=O)N[C@@H](CS)C(=O)NCC(=O)OC1CCCC1)C(=O)OC1CCCC1
- Activity (Mus musculus [16]): Active

- half-life at 1 µM [8]: 116 h
- half-life at 1 µM [3]: 30.6 h
SMILES: N[C@@H](CNC(=O)N1CSC[C@H]1C(=O)NCC(=O)O)C(=O)O
